Shown are actives, neighbours in structure and some others; about 27% of the full set was active somewhere.
CYP2C19 inh: inhibitors of human CYP2C19; CYP2C19 Supersomes, luciferin-H EGE luminescence, 30 min; inhibition, % at 5 µM; hit rate 21% among 96,000;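 active = CYP2C19 inhibition above a set limit at 5 µM in the primary screen, cut at about 50% in these data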;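 note: plate controls were negative control wells for no effect and 2.5 mM tranylcypromine positive control for full effect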
CYP2C19 activ: activators of human cytochrome P450 2C19; 96,000 tested, under 10 active; recombinant CYP2C19, luciferin-H EGE luminescence; active compounds read high; 0 = fully inhibited enzyme, 1 = untreated enzyme; activation factor at 5 µM;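 active = activation factor of at least 2 at 5 µM in the primary screen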;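 note: 0 = wells with 2.5 mM tranylcypromine and 1 = vehicle-only wells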
CYP2C9 act: increases human cytochrome P450 2C9 activity; P11712; recombinant CYP2C9, luciferin-H conversion, luminescence; active compounds read high; factor 1 = untreated enzyme, 0 = blocked; activation factor at 5 µM; hit rate 1.4% among 96,000; AID 1024;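 active = activation factor of 2 or more for CYP2C9 at a 5 µM dose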;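 note: 0 = sulfaphenazole-blocked wells and 1 = vehicle-only wells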
Target sequence (P11712 whole entry, looked up): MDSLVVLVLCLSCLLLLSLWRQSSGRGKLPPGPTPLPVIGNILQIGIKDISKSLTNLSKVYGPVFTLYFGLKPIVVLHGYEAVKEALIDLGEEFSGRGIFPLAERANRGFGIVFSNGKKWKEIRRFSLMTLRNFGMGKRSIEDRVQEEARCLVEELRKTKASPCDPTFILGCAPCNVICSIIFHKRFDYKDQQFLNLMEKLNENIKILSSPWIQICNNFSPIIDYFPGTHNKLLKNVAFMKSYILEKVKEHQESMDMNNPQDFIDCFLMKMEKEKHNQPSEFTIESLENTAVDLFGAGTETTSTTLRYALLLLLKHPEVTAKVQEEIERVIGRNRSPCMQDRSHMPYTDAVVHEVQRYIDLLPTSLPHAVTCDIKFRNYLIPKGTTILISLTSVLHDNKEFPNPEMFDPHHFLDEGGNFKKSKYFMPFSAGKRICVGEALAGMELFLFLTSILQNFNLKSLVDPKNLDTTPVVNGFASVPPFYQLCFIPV
CYP2C9 inh: human CYP2C9 inhibition; P11712; CYP2C9 Supersomes, luciferin-H conversion, luminescence; inhibition, % at 5 µM; hit rate 20% among 96,000; AID 777;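 active = blocking of liver enzyme CYP2C9 beyond about 50% at 5 µM, limit read from the data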
Cav32 inh: blocks human Cav3.2 T-type calcium channel | B-score at 10 µM | hit rate 4% among 100,000 | O95180 | Cav3.2-expressing cells, Fluo-4 calcium fluorescence FDSS; active compounds read low;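 active = single-dose well whose peak fluorescence ratio is a statistical outlier from its plate by either plate-standardised score or position-corrected B-score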
Rev-RRE block: HIV Rev-RRE protein-RNA interaction inhibition. Rev peptide-RRE RNA binding, FRET. hit rate 0.79% among 97,000. inhibition, % at 8 µM. P05866. AID 704;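 active = inhibition above the screen-wide mean plus 3 SD, cut at about 35% in these data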;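 note: 0% = median DMSO wells and 100% = median Neomycin B control wells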
Target sequence (P05866 whole entry, looked up): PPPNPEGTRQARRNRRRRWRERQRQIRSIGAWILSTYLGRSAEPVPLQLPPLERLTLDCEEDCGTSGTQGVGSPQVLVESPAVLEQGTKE
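assay system = Cy5-tagged RRE RNA duplex with fluorescein-tagged Rev peptide | incubation = 5 + 15 min at 25 °C | also added = labelled Rev peptide | measure = % inhibition of FRET ratio versus controls | benchmarks = DMSO wells as 0% and neomycin B wells as 100% inhibition | measured by = FRET fluorescence readout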
Active calls of the source: *; x = not tested or not shown.

SMILES	CYP2C19 inh	CYP2C19 activ	CYP2C9 act	CYP2C9 inh	Cav32 inh	Rev-RRE block
O=C1CC(Nc2ccccc2)C(=O)N1CCc1ccccc1 (stereo unspecified)	79*	0.2	0.9	8	0.49	5
Cc1cc(NC(=O)CCn2c(=O)sc3ccccc32)no1	x	x	x	x	-0.24	4
CC(=O)C1=C(C)NC(C)=C(C(C)=O)C1c1cccs1	94*	0.1	0.4	62*	x	0
CC(C)(C)[C@H]1C=C(C(=O)NCc2nc3ccccc3[nH]2)O[C@@H](OCc2ccc(CO)cc2)C1	x	x	x	x	-1.2	x
O=C(NCc1ccco1)c1ccc(Cn2c(=O)c3ccccc3n(Cc3cccc(F)c3)c2=O)cc1	80*	0.2	0.4	61*	-0.3	-7
O=C(CCc1nc(-c2ccccc2F)no1)NCCN1CCN(Cc2ccccc2)CC1	24	0.8	0.6	36	0.22	5
COC(=O)C1NC(=O)N2C(C(=O)OC)C(C)(C)S[C@H]12 (stereo partly specified)	x	x	x	x	1.9	x
COC(=O)CS(=O)(=O)c1nnc([C@H](Cc2ccccc2)NC(=O)OC(C)(C)C)o1	84*	0.2	0.2	77*	1.1	6
CCOC(=O)c1sc(NC(=O)c2cccnc2)c(C#N)c1C	-4	1	0.1	94*	-2.5	1
O=C(O)c1ccccc1-c1ccccc1C(=O)Nc1ccccc1	-5	1.1	1.1	-8	-0.059	4
Cn1c(Sc2ccc(Cl)cc2)c(C=O)c2ccccc21	4	1	0	96*	-0.34	17
Cn1c(SCc2ccc(C#N)cc2Cl)nc2ccccc21	57*	0.4	0.7	33	-0.00093	4
C#CC(C)(CC)NC(=O)c1cc(OC)c(OC)c(OC)c1 (stereo unspecified)	-9	1.1	1.1	-12	0.042	3
O=C(c1ccco1)n1c(=S)nc2ccccn21	72*	0.3	0.7	28	1.6	1
O=c1cc(-c2ccccc2)nc2nc(-c3ccccc3)[nH]n12	-1	1	0.4	59*	-0.15	5
CS(=O)(=O)N1CCc2cc(C(=O)O)ccc21	3	1	0.9	6	0.13	6
O=C1OCCC1Sc1nc2cc(Cl)ccc2n1Cc1ccccc1 (stereo unspecified)	59*	0.4	0.5	48	-0.97	7
COc1cc(C(=O)N2CCN(C(=O)COc3ccc4ccccc4c3)CC2)cc(OC)c1OC	18	0.8	0.7	35	2.5	5
COc1ccc(C2C(C(=O)Nc3ccccc3)=C(C)Nc3nc(CCCO)nn32)cc1 (stereo unspecified)	0	1	0.7	30	0.95	5
Cc1cccc(NC(=O)c2cc(Cl)nc3ccccc23)c1	41	0.6	1	5	x	7
CCCCNC(=O)C(C#N)c1nc2ccccc2nc1N1CCN(c2ccccc2F)CC1 (stereo unspecified)	x	x	x	x	-7.5*	9
COC(=O)CCC(=O)N1CCc2cc(S(=O)(=O)N3CCN(c4ccccc4Cl)CC3)ccc21	32	0.7	0.4	59*	-0.2	1
O=C(CC1COc2ccccc2O1)Nc1ccccn1 (stereo unspecified)	33	0.7	0.9	14	-1.2	7
O=C(NCc1cccnc1)c1cccc(Cl)c1	73*	0.3	1.2	-23	-0.39	3
CCOc1ccc(S(=O)(=O)N2CCN(c3ccccc3)CC2)c2cccnc12	36	0.6	0.4	59*	-2	4
SMILES	CYP2C19 inh	CYP2C19 activ	CYP2C9 act	CYP2C9 inh	Cav32 inh	Rev-RRE block
CN(C)CCNc1ncnc2c1sc1nc(N3CCOCC3)c3c(c12)CC(C)(C)SC3	15	0.9	0.9	10	0.1	8
O=C(OC(C(=O)NCc1ccc2c(c1)OCO2)c1ccccc1F)c1ccco1 (stereo unspecified)	46	0.5	0.3	67*	-0.23	1
N=C1C(c2nc3ccccc3c(=O)[nH]2)=C(O)CN1c1ccccc1	12	0.9	2.2*	-116	-1.5	2
Cc1ccc(OCCN2C(=O)c3ccccc3C2=O)c(C)c1	23	0.8	1	-2	-0.42	12
Cc1ccccc1C(=O)Nc1ccccc1C(=O)NCc1ccccc1	0	1	0.9	11	-2.6	8
CCOC(=O)N1CCN(Cc2ccccn2)CC1	3	1	0.9	13	1	8
Cc1ccccc1NC(=O)N1CCCC(c2nc(-c3ccc(F)cc3)no2)C1 (stereo unspecified)	54*	0.5	0.3	70*	-2	7
Cc1ccc(-c2nnc(SCc3nc(N)nc(Nc4ccccc4C)n3)n2N)cc1	42	0.6	0.6	37	x	8
O=C(Nc1nn(Cc2ccc(Cl)cc2)cc1Br)c1ccc(COc2ccccc2Cl)o1	81*	0.2	0.1	86*	-6.2*	8
CC1(c2ccccc2)NC(=O)N(CC(=O)NC(=O)NCc2ccco2)C1=O (stereo unspecified)	7	0.9	0.9	11	-0.29	-6
O=C(NC1CCCCC1)C(c1ccccc1)N(Cc1ccco1)C(=O)Cn1cnc2ccccc21 (stereo unspecified)	x	x	x	x	-5.9*	6
CC(=O)N1CCN(c2ccc(NC(=O)c3ccc(C)cc3)cc2)CC1	6	0.9	0.9	5	0.49	8
Cc1cc(C)nc(SCc2nnc(SCC(=O)Nc3ccc(C)c(C)c3)o2)n1	88*	0.1	0.3	74*	-1.9	8
Cc1onc(-c2ccccc2Cl)c1C(=O)OCC(=O)N1CCCc2ccccc21	94*	0.1	0	96*	-7.4*	x
COc1ccc(NC(=O)c2ccc3c(c2)OCO3)cc1Cl	17	0.8	1.2	-25	0.42	1
CC(=O)c1cccc(NC(=O)Cc2cccs2)c1	30	0.7	0.8	22	1.3	x
Cc1nc(CSc2ccc(Cl)cc2)cc(NCc2ccccc2)n1	85*	0.2	0.1	91*	-8.3*	18
CCOc1ccc(CCNC(=O)C2CCC(=O)N2CCc2ccccc2)cc1OCC (stereo unspecified)	4	1	0.3	68*	-0.032	0
COc1ccc(N2C(=O)CC(Nc3ccc(C)cc3)C2=O)cc1 (stereo unspecified)	14	0.9	0.3	74*	0.23	8
CC1CCc2nc(NC(=O)c3ccco3)sc2C1 (stereo unspecified)	66*	0.3	0.4	56*	-1	x
Cc1ccc(O)c(C2=NCCNC(C(F)(F)F)=C2)c1	4	1	0.6	42	1.1	2

Screens deposited in PubChem BioAssay by several laboratories.
